Test results reported in ChEMBL document CHEMBL1134346, “Labeling and evaluation of N-[11C]methylated quinoline-2-carboxamides as potential radioligands for visualization of peripheral benzodiazepine receptors” (J Med Chem, 2001).

Tests used:
[1] = organism: Rattus norvegicus; test: Tissue (spleen) distribution in Albino male CD rats after 60 minutes expressed as percent of injected dose per gram of organ.; format: ADME, organism-based; settings: in vivo, 1 h
[2] = organism: Rattus norvegicus; test: Tissue (testicle) distribution in Albino male CD rats after 30 minutes expressed as percent of injected dose per gram of organ.; format: ADME, organism-based; settings: in vivo, 0.5 h
Method in brief: (§1)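 Male albino CD rats (225-250 g) received the 11C-labelled radioligand in saline by tail-vein injection. Three rats per time point were decapitated under light ether anaesthesia at 5, 15, 30, 60 or 90 min. Blood was collected heparinized and plasma separated by centrifugation. The pituitary was dissected from the brain. Lung, liver (three-lobe pieces) and right deltoid muscle were sampled, washed in cold saline, gamma-counted and weighed. Results are %I.D./g.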

[3] = organism: Rattus norvegicus; test: Tissue (testicle) distribution in Albino male CD rats after 90 minutes expressed as percent of injected dose per gram of organ.; format: ADME, organism-based; settings: in vivo, 1.5 h
[4] = organism: Rattus norvegicus; test: Tissue (kidney) distribution in Albino male CD rats after 30 minutes expressed as percent of injected dose per gram of organ.; format: ADME, organism-based; settings: in vivo, 0.5 h
Method in brief: (§2)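 Radioligand given in saline into tail vein of male albino CD rats (225-250 g); 100-200 µCi per animal, 1-2 Ci/µmol at injection depending on radioligand. Three rats per time point were decapitated under light ether anaesthesia. Blood, plasma, brain regions and washed organs were weighed and gamma-counted. Uptake is %I.D./g tissue, mean ± SD.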

[5] = organism: Rattus norvegicus; test: Tissue (kidney) distribution in Albino male CD rats after 60 minutes expressed as percent of injected dose per gram of organ.; format: ADME, organism-based; settings: in vivo, 1 h; method in brief: as §2
[6] = organism: Rattus norvegicus; test: Tissue (kidney) distribution in Albino male CD rats after 90 minutes expressed as percent of injected dose per gram of organ.; format: ADME, organism-based; settings: in vivo, 1.5 h; method in brief: as §2
[7] = organism: Rattus norvegicus; test: Tissue (liver) concentration of radioactivity at 30 min post-injection into Albino male CD rats with vehicle.; format: ADME, organism-based; settings: in vivo, 0.5 h
Method in brief: (§3)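 Separate groups of five rats received tail-vein PK 11195 (1.4-1.6 mg; 5 mg/kg) in 30 µL DMSO:EtOH 1:1, or vehicle alone, immediately before iv radioligand (90-170 µCi in saline, 0.9-1 Ci/µmol). Rats were decapitated at 30 min and tissues gamma-counted; values are %I.D./g.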

[8] = organism: Rattus norvegicus; test: Tissue (liver) distribution in Albino male CD rats after 60 minutes expressed as percent of injected dose per gram of organ.; format: ADME, organism-based; settings: in vivo, 1 h; method in brief: as §1
[9] = molecular target: Translocator protein (Rattus norvegicus) (UniProt P16257); test: Tissue (lung) concentration of radioactivity at 30 min post-injection into Albino male CD rats after pretreatment with cold PK 11195.; format: functional
Chain of Translocator protein (Rattus norvegicus) (P16257 whole entry, looked up): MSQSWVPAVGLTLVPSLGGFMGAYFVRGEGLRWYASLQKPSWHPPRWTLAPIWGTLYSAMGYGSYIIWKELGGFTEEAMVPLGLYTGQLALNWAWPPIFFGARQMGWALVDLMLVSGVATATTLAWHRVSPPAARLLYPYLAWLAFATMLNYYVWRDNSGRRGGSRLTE
Method in brief: (§4)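 Blocking study in male albino CD rats, five per group. Immediately before the 11C radioligand (in saline, i.v. tail vein), rats received 30 µL tail-vein PK 11195 (5 mg/kg; 1.4-1.6 mg) in DMSO:EtOH 1:1, or vehicle. Rats were decapitated at 30 min. Tissues were dissected, washed, gamma-counted and weighed as in the biodistribution study. Results are %I.D./g.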

[10] = organism: Rattus norvegicus; test: Tissue (lung) concentration of radioactivity at 30 min post-injection into Albino male CD rats with vehicle.; format: ADME, organism-based; settings: in vivo, 0.5 h; method in brief: as §4
[11] = organism: Rattus norvegicus; test: Tissue (lung) distribution in Albino male CD rats after 5 minutes expressed as percent of injected dose per gram of organ.; format: ADME, organism-based; settings: in vivo; method in brief: as §1
[12] = organism: Rattus norvegicus; test: Tissue (lung) distribution in Albino male CD rats after 60 minutes expressed as percent of injected dose per gram of organ.; format: ADME, organism-based; settings: in vivo, 1 h; method in brief: as §1
[13] = organism: Rattus norvegicus; test: Tissue (blood) distribution in Albino male CD rats after 15 minutes expressed as percent of injected dose per gram of organ.; format: ADME, organism-based; settings: in vivo, 0.25 h; method in brief: as §2
[14] = organism: Rattus norvegicus; test: Tissue (blood) distribution in Albino male CD rats after 5 minutes expressed as percent of injected dose per gram of organ.; format: ADME, organism-based; settings: in vivo; method in brief: as §2
[15] = organism: Rattus norvegicus; test: Tissue (blood) distribution in Albino male CD rats after 60 minutes expressed as percent of injected dose per gram of organ.; format: ADME, organism-based; settings: in vivo, 1 h; method in brief: as §2
[16] = organism: Rattus norvegicus; test: Tissue (adrenal gland) distribution in Albino male CD rats after 5 minutes expressed as percent of injected dose per gram of organ.; format: ADME, organism-based; settings: in vivo; method in brief: as §2
[17] = organism: Rattus norvegicus; test: Tissue (spleen) distribution in Albino male CD rats after 15 minutes expressed as percent of injected dose per gram of organ.; format: ADME, organism-based; settings: in vivo, 0.25 h
[18] = organism: Rattus norvegicus; test: Tissue (muscle) distribution in Albino male CD rats after 30 minutes expressed as percent of injected dose per gram of organ.; format: ADME, organism-based; settings: in vivo, 0.5 h; method in brief: as §1
[19] = organism: Rattus norvegicus; test: Tissue (muscle) distribution in Albino male CD rats after 5 minutes expressed as percent of injected dose per gram of organ.; format: ADME, organism-based; settings: in vivo; method in brief: as §1
[20] = organism: Rattus norvegicus; test: Tissue (cortex) distribution in Albino male CD rats after 15 minutes expressed as percent of injected dose per gram of organ.; format: ADME, organism-based; settings: in vivo, 0.25 h; method in brief: as §2
[21] = organism: Rattus norvegicus; test: Tissue (cortex) distribution in Albino male CD rats after 60 minutes expressed as percent of injected dose per gram of organ.; format: ADME, organism-based; settings: in vivo, 1 h; method in brief: as §2
[22] = organism: Rattus norvegicus; test: Tissue (cortex) distribution in Albino male CD rats after 90 minutes expressed as percent of injected dose per gram of organ.; format: ADME, organism-based; settings: in vivo, 1.5 h; method in brief: as §2
[23] = organism: Rattus norvegicus; test: Tissue (muscle) distribution in Albino male CD rats after 60 minutes expressed as percent of injected dose per gram of organ.; format: ADME, organism-based; settings: in vivo, 1 h; method in brief: as §1
[24] = molecular target: Translocator protein (Rattus norvegicus) (UniProt P16257); test: Tissue (pituitary) concentration of radioactivity at 30 min post-injection into Albino male CD rats after pretreatment with cold PK 11195.; format: functional, tissue-based; settings: Pituitary gland; method in brief: as §4
[25] = organism: Rattus norvegicus; test: Tissue (pituitary) concentration of radioactivity at 30 min post-injection into Albino male CD rats with vehicle.; format: ADME, organism-based, Pituitary gland; settings: in vivo, 0.5 h; method in brief: as §4
[26] = organism: Rattus norvegicus; test: Tissue (pituitary) distribution in Albino male CD rats after 30 minutes expressed as percent of injected dose per gram of organ.; format: ADME, organism-based, Pituitary gland; settings: in vivo, 0.5 h; method in brief: as §1
[27] = organism: Rattus norvegicus; test: Tissue (pituitary) distribution in Albino male CD rats after 60 minutes expressed as percent of injected dose per gram of organ.; format: ADME, organism-based, Pituitary gland; settings: in vivo, 1 h; method in brief: as §1
[28] = organism: Rattus norvegicus; test: Tissue (pituitary) distribution in Albino male CD rats after 90 minutes expressed as percent of injected dose per gram of organ.; format: ADME, organism-based, Pituitary gland; settings: in vivo, 1.5 h; method in brief: as §1
[29] = organism: Rattus norvegicus; test: Tissue (plasma) distribution in Albino male CD rats after 15 minutes expressed as percent of injected dose per gram of organ.; format: ADME, organism-based; settings: in vivo, 0.25 h; method in brief: as §1
[30] = organism: Rattus norvegicus; test: Tissue (plasma) distribution in Albino male CD rats after 90 minutes expressed as percent of injected dose per gram of organ.; format: ADME, organism-based; settings: in vivo, 1.5 h; method in brief: as §1
[31] = organism: Rattus norvegicus; test: Tissue (heart) distribution in Albino male CD rats after 15 minutes expressed as percent of injected dose per gram of organ.; format: ADME, organism-based; settings: in vivo, 0.25 h; method in brief: as §2
[32] = organism: Rattus norvegicus; test: Tissue (heart) distribution in Albino male CD rats after 90 minutes expressed as percent of injected dose per gram of organ.; format: ADME, organism-based; settings: in vivo, 1.5 h; method in brief: as §2
[33] = organism: Rattus norvegicus; test: Tissue (intestine) distribution in Albino male CD rats after 30 minutes expressed as percent of injected dose per gram of organ.; format: ADME, organism-based; settings: in vivo, 0.5 h; method in brief: as §2
[34] = organism: Rattus norvegicus; test: Tissue (intestine) distribution in Albino male CD rats after 90 minutes expressed as percent of injected dose per gram of organ.; format: ADME, organism-based; settings: in vivo, 1.5 h; method in brief: as §2
[35] = molecular target: Translocator protein (Rattus norvegicus) (UniProt P16257); test: Tissue (kidney) concentration of radioactivity at 30 min post-injection into Albino male CD rats after pretreatment with cold PK 11195.; format: functional, tissue-based; method in brief: as §3
[36] = organism: Rattus norvegicus; test: Tissue (blood) distribution in Albino male CD rats after 90 minutes expressed as percent of injected dose per gram of organ.; format: ADME, organism-based; settings: in vivo, 1.5 h; method in brief: as §2
[37] = organism: Rattus norvegicus; test: Tissue (cerebellum) distribution in Albino male CD rats after 5 minutes expressed as percent of injected dose per gram of organ.; format: ADME, organism-based; settings: in vivo; method in brief: as §2
[38] = molecular target: Translocator protein (Rattus norvegicus) (UniProt P16257); test: Tissue (cortex) concentration of radioactivity at 30 min post-injection into Albino male CD rats after pretreatment with cold PK 11195.; format: functional; method in brief: as §3
[39] = organism: Rattus norvegicus; test: Tissue (lung) distribution in Albino male CD rats after 15 minutes expressed as percent of injected dose per gram of organ.; format: ADME, organism-based; settings: in vivo, 0.25 h; method in brief: as §1
[40] = organism: Rattus norvegicus; test: Tissue (intestine) distribution in Albino male CD rats after 15 minutes expressed as percent of injected dose per gram of organ.; format: ADME, organism-based; settings: in vivo, 0.25 h; method in brief: as §2

Cc1c(C(=O)N(C)Cc2ccccc2)nc2ccccc2c1-c1ccccc1
I.D./g [1]: 1.55%
I.D./g [2]: 0.13%
I.D./g [3]: 0.2%
I.D./g [4]: 1.05%
I.D./g [5]: 1.14%
I.D./g [6]: 1.34%
I.D./g [7]: 0.08%
I.D./g [8]: 0.41%
I.D./g [9]: < 0.05%
I.D./g [10]: 0.35%
I.D./g [11]: 4%
I.D./g [12]: 1.48%
I.D./g [13]: 0.09%
I.D./g [14]: 0.2%
I.D./g [15]: 0.06%
I.D./g [16]: 0.77%
I.D./g [17]: 1.27%
I.D./g [18]: 0.26%
I.D./g [19]: 0.19%
I.D./g [20]: 0.17%
I.D./g [21]: 0.06%
I.D./g [22]: 0.05%
I.D./g [23]: 0.14%
I.D./g [24]: > 0.09%
I.D./g [25]: 0.11%
I.D./g [26]: 0.3%
I.D./g [27]: 0.36%
I.D./g [28]: 0.15%
I.D./g [29]: 0.09%
I.D./g [30]: 0.05%
I.D./g [31]: 2.62%
I.D./g [32]: 2.38%
I.D./g [33]: 0.55%
I.D./g [34]: 0.68%
I.D./g [35]: < 0.05%
I.D./g [36]: 0.04%
I.D./g [37]: 0.25%
I.D./g [38]: 0.02%
I.D./g [39]: 3.32%
I.D./g [40]: 0.78%
